The values below come from article PMC8901509 (Clinical Drug Investigation, 2021).

The format of data set [1] is in vivo, human. Particulars: gMean dose-normalized maximum plasma concentration. The procedure, abridged: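 Healthy males, overnight fast (≥ 10 h); single oral 25 mg film-coated tablet with water, fasted ≥ 4.5 h; at 4 h, 15-min IV infusion of 30 µg (3 µg [14C]-labelled, 0.011 MBq, plus 27 µg unlabelled). Plasma sampled −2 to 168 h (unlabelled) or 3–168 h (labelled), stored ~−20 °C. Unlabelled drug by validated LC/MS, labelled by AMS. Dose-normalized gMean ratio via mixed-effects ANOVA, two-sided 90% CI.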

The conditions of data set [2]: cited from earlier work.
The conditions of data set [3]: anticipated therapeutic dose range of 5–25 mg; cited from earlier work.
For data set [4] the following is noted: cited from earlier work. This is another data set of the same source.
A short description of data set [5]: Study 1: safety and tolerability. Format: in vivo, human. The procedure, abridged: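 Healthy males given a single oral 25 mg tablet followed 4 h later by a 15-min IV [14C]-microtracer infusion. Medical surveillance for 24 h post-dose. AEs recorded continuously from screening to end-of-trial visit (Days 12–15). Assessment by physical examination, safety laboratory parameters, 12-lead ECG and vital signs (pulse rate, blood pressure).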

Data set [6] is described as follows: Study 2: safety and tolerability. Format: in vivo, human. The procedure, abridged:
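Healthy males, sitting, given a single oral 25 mg dose of [14C]-labelled plus unlabelled drug as a solution after an overnight fast. Safety from physical examination (AEs), safety laboratory parameters, 12-lead ECG and vital signs (pulse rate, blood pressure). Investigators graded severity and drug relatedness.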

For data set [7] the following is noted: multiple oral doses of itraconazole; cited from earlier work.
For data set [8], the system named is glycine transporter-1 (GlyT1). Particulars: human; dose-dependent; cited from earlier work.
Data set [9] is classed as in vivo. The note with it: human, plasma, po, 25 mg, t½, oral 25 mg solution, gMean (gCV%). The procedure, abridged:
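Healthy males, overnight fast (≥ 10 h), sitting; single oral 25 mg dose of [14C]-labelled/unlabelled mixture as 12.5 mL solution (2 mg/mL) with 240 mL water, planned 3.7 MBq; no food ≥ 4 h. Venous blood 5–8 mL per time point; plasma frozen ~−20 °C within 60 min. Cmax, AUC0–tz, AUC0–∞, tmax, t1/2 for parent, three metabolites and total radioactivity.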

Data set [10] has as its system glycine transporter-1 (GlyT1). Particulars: rat; dose-dependent; cited from earlier work.
Data set [11] is described as follows: Study 2: metabolite radioprofiling in plasma, urine and feces. Format: in vivo, human. The procedure, abridged:
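Single oral 25 mg [14C]-labelled solution to healthy males. Plasma (to 168 h), urine and daily feces profiled by HPLC radiochromatography with fractionation and solid scintillation counting. Identification by LC/MS with accurate mass, positive and negative ion CID MS/MS; tentative unless matched to an authentic standard. Peaks < 20 cpm height below quantitation limit.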

Like-named read-outs stand apart in the source and are kept apart here.

By half-life is commonly meant the time needed for the level to fall by half in the phase considered. Consider `C[C@@H](Oc1ccc(S(C)(=O)=O)cc1C(=O)N1C[C@@H]2C[C@]2(c2cc(C(F)(F)F)on2)C1)C(F)(F)F` [BI 425809], for which, in [1], the “Cmax,norm lower after oral administration versus IV dose” value is recorded as “approximately 80%”. Further, in data set [2] (25 mg tablet vs 25 mg solution), the “adjusted gMean ratio for AUC0–tz, tablet fasted vs. oral solution fasted” value is 80.5% and the “adjusted gMean ratio for Cmax, tablet fasted vs. oral solution fasted” value is given as 50.0%. For the same compound, in [2] (25 mg tablet), the “adjusted gMean ratio AUC0–tz, high-fat/high-calorie meal versus 10-h fasted” value is 125.9% and the “adjusted gMean ratio Cmax, high-fat/high-calorie meal versus 10-h fasted” value is 142.1%. The tolerability result in data set [3] was “generally well tolerated”. Besides, in [4], the “Biopharmaceutics Classification System class” value was “Class II” and the permeability result is listed as “high”. For the same compound, the “participants reporting at least one treatment-emergent AE” value in data set [5] (of six participants) stood at 50.0%. Besides, in data set [5] (study 1), the “intensity of treatment-emergent AEs” value is “mild intensity” and the “serious AEs, AEs leading to discontinuation, AEs of special interest” value is reported as “no serious AEs reported”. For the same compound, the tolerability result in data set [5] (study 1, oral 25 mg) is on record as “generally well tolerated”. In addition, the “Total with on-treatment adverse events, %” value in data set [6] (6 subjects) was 83.3%. In data set [6] (study 2), the “AEs considered severe or drug related by the investigators” value was “none” and the “SAEs, AEs leading to discontinuation, AEs of special interest” value is “No SAEs”. For the same compound, the tolerability entry in [6] (study 2, single 25 mg dose) is reported as “generally well tolerated”. For the same compound, the “gMean ratio of Cmax with co-administration of itraconazole” value in data set [7] was 116.1%. Further, in data set [8], the “levels of glycine in cerebral spinal fluid (CSF)” value is listed as “increased”. In [9], this compound showed a half-life of about 50 h. Moreover, in [10], the “levels of glycine in cerebral spinal fluid (CSF)” value is listed as “increased”. The “% of Dose Administrated; % of the radioactive dose” value in data set [11] (Average, feces radioprofiling) is listed as under 1%. Further, the “Plasma (%AUC0-168h), % [14C]; % of total plasma radioactivity” value in [11] (Average, plasma radioprofiling) was found to be 41.0%. The “% of total radioactivity in feces” value in data set [11] (feces radioprofiling) is given as under 1%.
